Source: paper PMC3057505 (Journal of medicinal chemistry, 2010)
“Also recorded” adds a separate entry of the source.

How the values were obtained:
[1] = target: aggregated amyloid peptide Aβ1-40 (Homo sapiens, UniProt P05067); assay: In vitro Aβ1-40 binding affinity by fluorescence titration; conditions: for fold weaker Aβ binding affinity compared to 4: ratio of Kd vs compound 4; for decrease in Aβ binding affinity: compared to 4
[2] = DPPH free radical scavenging assay; assay type: physicochemical; conditions: for DPPH free radical scavenging activity relative to quercetin: vs quercetin IC50 = 1.3 ± 1.1 μM; for fold less potent than quercetin in DPPH free radical scavenging: p < 0.05 vs quercetin
[3] = test system: Aβ plaques; conditions: APP or APP/PS1 mice; cited from earlier work
[4] = test system: Aβ plaques; assay type: binding, APP/PS1 transgenic mouse
Outline: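 Brains from 11-month-old APP/PS1 mice (Tg2576 APP Swedish × M146L PS1 line) were perfused with 4% paraformaldehyde, cryoprotected in 20% sucrose and cut into 10 μm frozen sections, three per dilution point. Sections were stained 30 min with 50 μM test compound in 9:1 PBS/EtOH, then washed in 75% EtOH, 95% EtOH and xylene. S/N was taken as plaque fluorescence over background tissue.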

[5] = test system: Aβ plaques in human AD brain sections; assay: Fluorescence staining of human AD brain sections; assay type: binding; conditions: 50 μM, 30 min, 9:1 PBS:EtOH, frozen sections 10 μm
Outline: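 Frozen 10 μm sections of human AD brain and age-matched control brain. Stained 30 min with 50 μM test compound in 9:1 PBS/EtOH, made by diluting a DMSO stock to 0.50 mM in EtOH and then into PBS/EtOH. Washed in turn with 75% aqueous EtOH, 95% EtOH and xylene. Plaque staining was read by fluorescence microscopy.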

[6] = test system: Aβ plaques; assay: In vivo BBB delivery to Aβ plaque-bearing PDAPP mouse brain; design: species or system PDAPP transgenic mice; conditions: single 50 mg/kg IP, ten-month-old PDAPP mice, sacrificed 48 h after injection
Outline: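 Ten-month-old PDAPP transgenic mice received a single ip dose of 50 mg/kg test compound, with vehicle-only controls (10% DMSO/PBS). At 48 h they were killed by transcardial perfusion with 4% PFA in PBS. Brains were cryoprotected, frozen, sectioned, postfixed 5 min in 4% PFA, washed in PBS and mounted. Plaque fluorescence was imaged in hippocampal CA1 and dentate gyrus at 10× and 40×.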

aggregated amyloid peptide Aβ1-40, sequence (P05067 672-711 limits assumed): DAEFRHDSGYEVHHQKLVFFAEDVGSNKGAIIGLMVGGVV

## Oc1ccc(/C=C/c2ccc(/C=C/c3cccc(O)c3)cc2)cc1 [Compound 12, (E,E)-1-(4-hydroxystyryl)-4-(3-hydroxystyryl)benzene]
[1]
  fold weaker Aβ binding affinity compared to 4: 370 fold
[1]; ratio of Kd vs compound 8
  fold weaker Aβ binding affinity compared to 8: 660 fold
[2]
  DPPH free radical scavenging activity relative to quercetin: no less effective than quercetin

## Oc1cccc(/C=C/c2ccc(/C=C/c3ccc(O)c(O)c3)cc2)c1 [Compound 15, (E,E)-1-(3-hydroxystyryl)-4-(3,4-dihydroxystyryl)benzene]
[2]
  fold less potent than quercetin in DPPH free radical scavenging: 3 to 7 fold

## O=C(O)c1cc(/C=C/c2ccc(/C=C/c3ccc(O)c(C(=O)O)c3)c(F)c2)ccc1O [FSB]
[3]
  BBB penetration and binding to Aβ plaques: penetrate the blood – brain barrier (BBB) and bind to Aβ plaques

## Oc1ccc(/C=C/c2ccc(/C=C/c3cc(O)cc(O)c3)cc2)cc1 [Compound 14, (E,E)-1-(4-hydroxystyryl)-4-(3,5-dihydroxystyryl)benzene]
[1]
  fold weaker Aβ binding affinity compared to 4: 17 to 27 fold
[2]
  fold less potent than quercetin in DPPH free radical scavenging: 3 to 7 fold

## Oc1ccc(C#Cc2ccc(C#Cc3ccc(O)cc3)cc2)cc1 [Compound 17]
[1]
  fold weaker Aβ binding affinity compared to 4: 6 fold
[4]; ratio of S/N vs compound 4
  fold loss in specificity compared to 4: 2.4 fold

## Oc1ccc(/C=C/c2ccc(O)cc2)cc1 [Compound 16]
[1]
  decrease in Aβ binding affinity: three orders of magnitude weaker
[2]
  DPPH free radical scavenging activity relative to quercetin: no less effective than quercetin

## O=C(O)c1cc(/C=C/c2ccc(/C=C/c3ccc(O)c(C(=O)O)c3)cc2)ccc1O [Compound X-34]
[3]
  BBB penetration and binding to Aβ plaques: penetrate the blood – brain barrier (BBB) and bind to Aβ plaques

## Oc1cc(O)cc(/C=C/c2ccc(/C=C/c3cc(O)cc(O)c3)cc2)c1 [Compound 10, (E,E)-1,4-bis(3,5-dihydroxystyryl)benzene]
[1]
  fold weaker Aβ binding affinity compared to 4: 17 to 27 fold
[5]
  staining of Aβ plaques in human AD brain sections: bind specifically to Aβ plaques in human brain sections
[6]
  BBB crossing and Aβ plaque binding in vivo: crossed the BBB and bound to Aβ plaques in vivo
[2]
  fold less potent than quercetin in DPPH free radical scavenging: 3 to 7 fold

## Oc1ccc(/C=C/c2ccc(/C=C/c3ccccc3)cc2)cc1 [Compound 11, (E,E)-1-styryl-4-(4-hydroxystyryl)benzene]
[1]
  fold weaker Aβ binding affinity compared to 4: 16 fold

## Oc1ccc(/C=C/c2ccc(/C=C/c3ccc(O)c(O)c3)cc2)cc1 [Compound 13, (E,E)-1-(4-hydroxystyryl)-4-(3,4-dihydroxystyryl)benzene]
[1]
  fold weaker Aβ binding affinity compared to 4: 17 to 27 fold

## Oc1ccc(/C=C/c2cccc(/C=C/c3ccc(O)cc3)c2)cc1 [Compound 6, (E,E)-1,3-bis(4-hydroxystyryl)benzene]
[1]
  decrease in Aβ binding affinity: two order of magnitude decrease
[2]
  DPPH free radical scavenging activity relative to quercetin: no less effective than quercetin

## Oc1ccc(/C=C/c2ccc(/C=C/c3ccc(O)cc3)cc2)cc1 [Compound 4, (E,E)-1,4-bis(4-hydroxystyryl)benzene]
[5]
  staining of Aβ plaques in human AD brain sections: bind specifically to Aβ plaques in human brain sections
[6]; 50 mg/kg
  BBB crossing and Aβ plaque binding in vivo: crossed the BBB and bound to Aβ plaques in vivo; also recorded: crossed the blood-brain-barrier and bound to Aβ plaques in vivo
[2]
  DPPH free radical scavenging activity relative to quercetin: no less effective than quercetin

## Oc1ccc(/C=C/c2ccccc2/C=C/c2ccc(O)cc2)cc1 [Compound 7, (E,E)-1,2-bis(4-hydroxystyryl)benzene]
[1]
  decrease in Aβ binding affinity: two order of magnitude decrease
[2]
  fold less potent than quercetin in DPPH free radical scavenging: 3 to 7 fold

## Oc1cccc(/C=C/c2ccc(/C=C/c3cccc(O)c3)cc2)c1 [Compound 8, (E,E)-1,4-bis(3-hydroxystyryl)benzene]
[5]
  staining of Aβ plaques in human AD brain sections: bind specifically to Aβ plaques in human brain sections
[6]; 50 mg/kg
  BBB crossing and Aβ plaque binding in vivo: crossed the BBB and bound to Aβ plaques in vivo; also recorded: crossed the blood-brain-barrier and bound to Aβ plaques in vivo

## Oc1ccccc1/C=C/c1ccc(/C=C/c2ccccc2O)cc1 [Compound 9, (E,E)-1,4-bis(2-hydroxystyryl)benzene]
[1]
  fold weaker Aβ binding affinity compared to 4: 84 fold
[4]; APP/PS1 mouse brain sections
  Aβ binding specificity: good binding specificity
[2]
  fold less potent than quercetin in DPPH free radical scavenging: 3 to 7 fold
